Laboratory results taken from article PMC3971662 (The Journal of General Physiology, 2014).
“And” between values parts separate entries of the source, which are not always exact repeats. Equal values may be shown once. Read-outs that look alike come from different tables or passages of the source.

How the values were obtained:
[1] = target: FL2/WT2 hERG1 channels (F557L) (Homo sapiens, UniProt Q12809, F557L); assay: Two-electrode voltage clamp, concatenated tetramer FL2/WT2 in Xenopus oocytes; format: cell-based; details: 30 µM ICA, mean ± SEM
Procedure, shortened: (§1)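 F557L/WT concatenated tetramers were expressed from 50 ng cRNA and recorded 4–8 d later by two-electrode voltage clamp in pH 7.6 HEPES bath, with and without test compound. V0.5act and z came from Boltzmann fits of tails at −70 mV after 4-s steps. Inactivation: 1 s at 40 mV, then 5 s at 30 to −140 mV, with Itail/(Vret−Erev) fitted. Fold increase in Itest at 20 mV over 1–30 µM was fitted logistically (EC50, nH).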

[2] = target: WT3/FL1 hERG1 channels (F557L) (Homo sapiens, UniProt Q12809, F557L); assay: Two-electrode voltage clamp, concatenated tetramer WT3/FL1 in Xenopus oocytes; format: cell-based; details: 30 µM ICA, mean ± SEM
Procedure, shortened: as §1

[3] = target: FL1/WT1/FL1/WT1 hERG1 channels (F557L) (Homo sapiens, UniProt Q12809, F557L); format: cell-based; details: 30 µM ICA, mean ± SEM
Procedure, shortened: as §1

[4] = target: FL1/WT1/FL2 hERG1 channels (F557L) (Homo sapiens, UniProt Q12809, F557L); format: cell-based
Procedure, shortened: as §1

[5] = Limit of solubility in extracellular solution; format: physicochemical; details: extracellular solution pH 7.6, diluted from 20-mM DMSO stock
WT hERG1 channels = WT hERG1 channels (Homo sapiens, UniProt Q12809); format: cell-based; details: for fold increase in Itest (isochronal, 4 s): 10 µM ICA, stated for WT and WT4 together
Procedure, shortened: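 Oocytes were injected with 10 ng cRNA for single WT subunits and recorded 1–3 d later by two-electrode voltage clamp. Bath (mM): 98 NaCl, 2 KCl, 1 CaCl2, 1 MgCl2, 5 HEPES, pH 7.6. Test compound was diluted from a 20 mM DMSO stock just before use. Itest was taken at the end of 4-s steps (−70 to 50 mV); tails at −70 mV were Boltzmann-fitted for V0.5act and z. Mean ± SEM, n = oocytes.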

WT4 hERG1 channels = WT4 hERG1 channels (Homo sapiens, UniProt Q12809); format: cell-based; details: for fold increase in Itest (isochronal, 4 s): 10 µM ICA, stated for WT and WT4 together
Procedure, shortened: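 WT4 tetramers (50 ng cRNA, 4–8 d) were studied by two-electrode voltage clamp in pH 7.6 bath, 2 mM KCl. Tests used 4-s steps, −70 to 50 mV, with tails at −70 mV and Boltzmann fits (V0.5act). Inactivation: 40 mV prepulse, then 5 s at 30 to −140 mV. Concentration-response of Itest at 20 mV or of Itail-max was fitted logistically (EC50, nH). Some Itail-Vret runs used 20 mM KCl bath.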

[6] = target: FL1/WT3 hERG1 channels (F557L) (Homo sapiens, UniProt Q12809, F557L); assay: Two-electrode voltage clamp, concatenated tetramer FL1/WT3 in Xenopus oocytes; format: cell-based; details: 30 µM ICA
Procedure, shortened: as §1

[7] = target: FL4 hERG1 channels (F557L) (Homo sapiens, UniProt Q12809, F557L); assay: Two-electrode voltage clamp, concatenated tetramer FL4 in Xenopus oocytes; format: cell-based; details: 30 µM ICA, mean ± SEM
Procedure, shortened: as §1

[8] = target: LE1/WT3 hERG1 channels (L646E) (Homo sapiens, UniProt Q12809, L646E); assay: Two-electrode voltage clamp, concatenated tetramer LE1/WT3 in Xenopus oocytes; format: cell-based
Procedure, shortened: (§2)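 Concatenated L646E/WT tetramers: 50 ng cRNA per oocyte, recorded 4–8 d later by two-electrode voltage clamp in pH 7.6 HEPES bath. Activation used 4-s steps, −70 to 50 mV, with Itail at −70 mV Boltzmann-fitted for V0.5act and z. Inactivation used 1 s at 40 mV, then 5 s at 30 to −140 mV; Itail/(Vret−Erev) was Boltzmann-fitted. Fold increase in Itail-max over 1–30 µM was fitted with a logistic equation (EC50, nH).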

[9] = target: LE2/WT2 hERG1 channels (L646E) (Homo sapiens, UniProt Q12809, L646E); assay: Two-electrode voltage clamp, concatenated tetramer LE2/WT2 in Xenopus oocytes; format: cell-based; details: 10 µM PD, mean ± SEM
Procedure, shortened: as §2

[10] = target: LE4 hERG1 channels (L646E) (Homo sapiens, UniProt Q12809, L646E); assay: Two-electrode voltage clamp, concatenated tetramer LE4 in Xenopus oocytes; format: cell-based; details: 10 µM PD, mean ± SEM
Procedure, shortened: as §2

[11] = target: LE1/WT1/LE2 hERG1 channels (L646E) (Homo sapiens, UniProt Q12809, L646E); format: cell-based; details: 10 µM PD, mean ± SEM
Procedure, shortened: as §2

[12] = target: LE1/WT1/LE1/WT1 hERG1 channels (L646E) (Homo sapiens, UniProt Q12809, L646E); format: cell-based; details: 10 µM PD, mean ± SEM
Procedure, shortened: as §2

[13] = target: WT3/LE1 hERG1 channels (L646E) (Homo sapiens, UniProt Q12809, L646E); assay: Two-electrode voltage clamp, concatenated tetramer WT3/LE1 in Xenopus oocytes; format: cell-based
Procedure, shortened: as §2

## O=C(Nc1ccc(Oc2ccccc2)cc1)c1cccc([N+](=O)[O-])c1 [ICA, 3-nitro-N-(4-phenoxyphenyl) benzamide]
[1]
  V0.5act (half-point of channel activation): −37.1 ± 0.4 mV
  V0.5inact (V0.5 for C-type inactivation): −22.4 ± 9.3 mV
  z (equivalent charge) for activation: 3.88 ± 0.48
  z for inactivation: 0.46 ± 0.01
[2]
  V0.5act (half-point of channel activation): −36.7 ± 1.1 mV
  V0.5inact (V0.5 for C-type inactivation): 49.9 ± 4.0 mV
  z (equivalent charge) for activation: 3.57 ± 0.39
  z for inactivation: 1.21 ± 0.03
[3]
  V0.5act (half-point of channel activation): −29.6 ± 1.6 mV
  V0.5inact (V0.5 for C-type inactivation): −33.7 ± 16.0 mV
  z (equivalent charge) for activation: 3.00 ± 0.25
  z for inactivation: 0.56 ± 0.03
[4]; 30 µM ICA, mean ± SEM
  V0.5act (half-point of channel activation): −19.5 ± 2.9 mV
  V0.5inact (V0.5 for C-type inactivation): −72.5 ± 7.7 mV
  z (equivalent charge) for activation: 2.80 ± 0.22
  z for inactivation: 0.61 ± 0.05
[4]; 30 µM ICA, n = 4
  shift in V0.5inact: 6.6 ± 1.6 mV
[4]; ICA
  nH (Hill coefficient) for increase in Itest at 20 mV: 2.0
[4]; read-out: EC50 for increase in Itest measured at 20 mV, ICA
  EC50: 11.8 µM
[5]
  limit of solubility: 0.03 mM
WT hERG1 channels; at 20 mV
  fold increase in Itest (isochronal, 4 s): 20 fold
WT hERG1 channels; at −30 mV
  fold increase in Itest (isochronal, 4 s): 4 fold
WT4 hERG1 channels; at 20 mV
  fold increase in Itest (isochronal, 4 s): 20 fold
WT4 hERG1 channels; at −30 mV
  fold increase in Itest (isochronal, 4 s): 4 fold
WT4 hERG1 channels; 30 µM ICA, WT4, bath solution containing 20 mM KCl
  effect on Itail at potentials more negative than −100 mV: did not cause an increase in Itail
WT4 hERG1 channels; 30 µM ICA, WT4, mean ± SEM
  V0.5inact (V0.5 for C-type inactivation): 57.8 ± 4.1 mV
  z for inactivation: 1.17 ± 0.05
WT4 hERG1 channels; ICA, WT4
  nH (Hill coefficient) for increase in Itest at 20 mV: 1.7
WT4 hERG1 channels; ICA, ratio WT4 vs FL1/WT1/FL2
  increase in current at Vt of 20 mV, WT4 channels compared with FL1/WT1/FL2 channels: ~13 fold
WT4 hERG1 channels; read-out: EC50 for increase in Itest measured at 20 mV, ICA, WT4
  EC50: 9.1 µM
[6]; mean ± SEM
  V0.5act (half-point of channel activation): −34.5 ± 1.5 mV
  V0.5inact (V0.5 for C-type inactivation): 28.5 ± 6.0 mV
  z (equivalent charge) for activation: 4.06 ± 0.39
  z for inactivation: 0.95 ± 0.13
[6]; n = 4
  positive shift in V0.5inact: 70 ± 3 mV
[7]
  V0.5act (half-point of channel activation): −18.7 ± 1.0 mV
  V0.5inact (V0.5 for C-type inactivation): −98.8 ± 7.8 mV
  z (equivalent charge) for activation: 3.60 ± 0.15
  z for inactivation: 0.69 ± 0.04

## O=C(O)c1ccccc1Nc1ccc(CCc2ccc(Cl)c(Cl)c2)cc1 [PD, 2-(4-[2-(3,4-dichloro-phenyl)-ethyl]-phenylamino)-benzoic acid]
[8]
  EC50: 4.6 µM
[8]; 10 µM PD, LE1/WT3, mean ± SEM
  V0.5act (half-point of channel activation): −30.1 ± 1.6 mV
  V0.5inact (V0.5 for C-type inactivation): −44.6 ± 2.7 mV
  z (equivalent charge) for activation: 4.20 ± 0.07
  z for activation (Figure 6 legend): 4.2 ± 0.07
  z for inactivation: 1.24 ± 0.10
[8]; PD, LE1/WT3
  nH (Hill coefficient) for fold increase in Itail-max: 1.1
[9]
  V0.5act (half-point of channel activation): −31.3 ± 1.0 mV
  V0.5inact (V0.5 for C-type inactivation): −45.5 ± 2.8 mV
  z (equivalent charge) for activation: 3.94 ± 0.12
  z for inactivation: 1.19 ± 0.08
[10]
  V0.5act (half-point of channel activation): −32.6 ± 1.2 mV
  V0.5inact (V0.5 for C-type inactivation): −43.6 ± 2.2 mV
  z (equivalent charge) for activation: 3.55 ± 0.25
  z for inactivation: 1.52 ± 0.05
WT hERG1 channels; 10 µM PD, WT hERG1
  increase in Itest measured at the end of 4-s pulses: about twofold
WT hERG1 channels; 10 µM PD, WT hERG1, mean ± SEM
  V0.5act (half-point of channel activation): −29.2 ± 14 mV
  V0.5inact (V0.5 for C-type inactivation): −34.7 ± 4.2 mV
  z (equivalent charge) for activation: 3.07 ± 0.34
  z for inactivation: 1.19 ± 0.09
WT4 hERG1 channels; 10 µM PD, WT4
  increase in Itest measured at the end of 4-s pulses: about twofold
WT4 hERG1 channels; 10 µM PD, WT4, Vret −140 mV after 1-s pulse to 40 mV
  increase in Itail: 68%
WT4 hERG1 channels; 10 µM PD, WT4, mean ± SEM
  V0.5act (half-point of channel activation): −26.7 ± 1.0 mV
  V0.5inact (V0.5 for C-type inactivation): −39.4 ± 4.6 mV
  z (equivalent charge) for activation: 3.07 ± 0.30
  z for inactivation: 1.26 ± 0.17
[11]
  V0.5act (half-point of channel activation): −30.3 ± 1.4 mV
  V0.5inact (V0.5 for C-type inactivation): −47.7 ± 4.0 mV
  z (equivalent charge) for activation: 3.55 ± 0.15
  z for inactivation: 1.31 ± 0.08
[12]
  V0.5act (half-point of channel activation): −32.7 ± 0.8 mV
  V0.5inact (V0.5 for C-type inactivation): −43.3 ± 3.4 mV
  z (equivalent charge) for activation: 3.45 ± 0.19
  z for inactivation: 1.22 ± 0.07
[13]
  EC50: 4.8 µM
[13]; 10 µM PD, WT3/LE1, mean ± SEM
  V0.5act (half-point of channel activation): −27.1 ± 1.3 mV and −27.1 ± 1.29 mV
  V0.5inact (V0.5 for C-type inactivation): −33.5 ± 3.7 mV
  z (equivalent charge) for activation: 3.44 ± 0.16
  z for activation (Figure 6 legend): 3.44 ± 0.16
  z for inactivation: 1.44 ± 0.19
[13]; PD, WT3/LE1
  nH (Hill coefficient) for fold increase in Itail-max: 1.4
